The structures appear in SMILES notation. Calls of active or inactive are those of the source. No cut-off for these calls is given here.

The target of experiment [1] is Lysine-specific demethylase 5A (Homo sapiens, UniProt P29375). Briefly: Inhibition of KDM5A (unknown origin) using H3K4me3 peptide and 2-oxoglutarate as substrate after 1 hr by FDH-coupled assay. The procedure, abridged: (§1)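 Run as the FDH-coupled KDM4C format, with compounds in DMSO and activity relative to a DMSO control. KDM4A was used at 0.37 mg/mL final with H3K9me3 peptide. KDM5A was used at 0.64 mg/mL final with H3K4me3 peptide. Values are means of two experiments.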
Sequence of Lysine-specific demethylase 5A (P29375 whole entry): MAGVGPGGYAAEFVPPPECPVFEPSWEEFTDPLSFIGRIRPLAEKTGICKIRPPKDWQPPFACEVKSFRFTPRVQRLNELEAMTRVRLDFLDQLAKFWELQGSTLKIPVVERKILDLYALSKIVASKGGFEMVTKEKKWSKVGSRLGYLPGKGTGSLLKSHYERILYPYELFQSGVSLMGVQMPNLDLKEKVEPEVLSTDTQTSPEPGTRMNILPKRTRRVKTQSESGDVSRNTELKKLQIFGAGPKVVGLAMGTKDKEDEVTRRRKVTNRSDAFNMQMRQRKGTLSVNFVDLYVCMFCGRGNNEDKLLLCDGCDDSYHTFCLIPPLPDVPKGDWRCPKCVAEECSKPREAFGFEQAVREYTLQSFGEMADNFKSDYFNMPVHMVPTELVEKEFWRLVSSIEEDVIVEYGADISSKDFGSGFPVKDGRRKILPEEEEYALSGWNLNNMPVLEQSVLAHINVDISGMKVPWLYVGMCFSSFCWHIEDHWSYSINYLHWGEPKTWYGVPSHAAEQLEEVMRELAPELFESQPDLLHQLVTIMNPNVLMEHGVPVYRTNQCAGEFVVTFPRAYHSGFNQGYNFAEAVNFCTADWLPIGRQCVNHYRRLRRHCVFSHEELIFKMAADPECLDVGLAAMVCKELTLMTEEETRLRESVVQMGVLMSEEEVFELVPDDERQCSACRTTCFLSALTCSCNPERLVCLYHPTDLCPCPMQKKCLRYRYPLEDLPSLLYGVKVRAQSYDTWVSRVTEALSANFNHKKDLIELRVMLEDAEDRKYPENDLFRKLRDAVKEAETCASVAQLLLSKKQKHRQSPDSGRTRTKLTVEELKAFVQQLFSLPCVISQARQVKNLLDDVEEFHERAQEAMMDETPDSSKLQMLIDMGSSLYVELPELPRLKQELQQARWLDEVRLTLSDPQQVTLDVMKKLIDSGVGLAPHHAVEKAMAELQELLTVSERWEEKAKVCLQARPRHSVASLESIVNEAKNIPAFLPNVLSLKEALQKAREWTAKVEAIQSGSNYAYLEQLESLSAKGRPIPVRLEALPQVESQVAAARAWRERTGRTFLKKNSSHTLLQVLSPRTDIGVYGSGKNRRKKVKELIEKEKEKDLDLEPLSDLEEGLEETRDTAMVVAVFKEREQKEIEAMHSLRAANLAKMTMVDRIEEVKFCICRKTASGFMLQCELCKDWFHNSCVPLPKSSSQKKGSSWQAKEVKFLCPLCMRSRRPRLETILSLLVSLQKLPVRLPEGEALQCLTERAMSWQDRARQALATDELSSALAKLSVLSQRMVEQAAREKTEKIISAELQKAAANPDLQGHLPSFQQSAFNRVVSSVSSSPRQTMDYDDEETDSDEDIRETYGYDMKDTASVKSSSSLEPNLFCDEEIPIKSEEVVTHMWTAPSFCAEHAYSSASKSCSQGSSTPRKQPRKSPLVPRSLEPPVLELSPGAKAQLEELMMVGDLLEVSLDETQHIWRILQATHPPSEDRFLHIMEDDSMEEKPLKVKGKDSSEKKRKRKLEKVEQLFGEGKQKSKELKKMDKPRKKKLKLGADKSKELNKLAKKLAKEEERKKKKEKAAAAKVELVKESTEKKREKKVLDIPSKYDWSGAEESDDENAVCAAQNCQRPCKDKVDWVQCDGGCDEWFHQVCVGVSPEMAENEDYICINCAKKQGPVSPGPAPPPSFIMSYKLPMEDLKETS

The target of experiment [2] is T1, Lysine-specific demethylase 2A (Homo sapiens, UniProt Q9Y2K7).
T1 sequence (Q9Y2K7 whole entry): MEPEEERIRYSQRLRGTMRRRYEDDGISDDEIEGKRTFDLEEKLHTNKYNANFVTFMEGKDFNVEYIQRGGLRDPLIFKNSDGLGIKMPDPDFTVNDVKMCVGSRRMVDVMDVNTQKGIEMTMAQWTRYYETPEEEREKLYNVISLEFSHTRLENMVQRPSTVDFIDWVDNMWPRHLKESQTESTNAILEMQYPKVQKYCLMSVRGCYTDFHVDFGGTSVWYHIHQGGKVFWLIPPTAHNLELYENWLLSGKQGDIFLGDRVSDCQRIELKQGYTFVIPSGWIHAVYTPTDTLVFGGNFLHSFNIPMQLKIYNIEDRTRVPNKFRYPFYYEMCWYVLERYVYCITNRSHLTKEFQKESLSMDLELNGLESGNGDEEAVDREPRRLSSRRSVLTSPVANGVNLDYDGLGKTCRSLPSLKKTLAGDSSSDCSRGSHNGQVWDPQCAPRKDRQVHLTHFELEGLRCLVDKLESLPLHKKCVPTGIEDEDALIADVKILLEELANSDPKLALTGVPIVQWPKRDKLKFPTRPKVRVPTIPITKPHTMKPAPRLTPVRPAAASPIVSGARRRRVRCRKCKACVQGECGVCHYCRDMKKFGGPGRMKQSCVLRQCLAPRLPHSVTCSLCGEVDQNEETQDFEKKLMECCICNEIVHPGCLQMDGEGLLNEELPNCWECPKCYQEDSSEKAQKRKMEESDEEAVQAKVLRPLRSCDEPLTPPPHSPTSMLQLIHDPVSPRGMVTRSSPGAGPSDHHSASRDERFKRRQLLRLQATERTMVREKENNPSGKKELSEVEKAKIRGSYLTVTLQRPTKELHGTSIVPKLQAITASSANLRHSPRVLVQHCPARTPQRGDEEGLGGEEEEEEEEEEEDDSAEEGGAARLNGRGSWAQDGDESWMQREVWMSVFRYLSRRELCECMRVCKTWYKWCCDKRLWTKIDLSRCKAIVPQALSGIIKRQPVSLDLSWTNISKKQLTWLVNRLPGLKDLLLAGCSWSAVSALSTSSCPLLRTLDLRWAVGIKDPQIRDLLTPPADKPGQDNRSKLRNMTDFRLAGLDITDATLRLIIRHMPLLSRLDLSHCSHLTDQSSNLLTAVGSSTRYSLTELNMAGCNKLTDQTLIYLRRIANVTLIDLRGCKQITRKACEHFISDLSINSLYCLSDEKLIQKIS
In words: Inhibition of KDM2A (unknown origin).

Experiment [3] deals with T2, Lysine-specific demethylase 4A (Homo sapiens, UniProt O75164).
T2 sequence (O75164 whole entry): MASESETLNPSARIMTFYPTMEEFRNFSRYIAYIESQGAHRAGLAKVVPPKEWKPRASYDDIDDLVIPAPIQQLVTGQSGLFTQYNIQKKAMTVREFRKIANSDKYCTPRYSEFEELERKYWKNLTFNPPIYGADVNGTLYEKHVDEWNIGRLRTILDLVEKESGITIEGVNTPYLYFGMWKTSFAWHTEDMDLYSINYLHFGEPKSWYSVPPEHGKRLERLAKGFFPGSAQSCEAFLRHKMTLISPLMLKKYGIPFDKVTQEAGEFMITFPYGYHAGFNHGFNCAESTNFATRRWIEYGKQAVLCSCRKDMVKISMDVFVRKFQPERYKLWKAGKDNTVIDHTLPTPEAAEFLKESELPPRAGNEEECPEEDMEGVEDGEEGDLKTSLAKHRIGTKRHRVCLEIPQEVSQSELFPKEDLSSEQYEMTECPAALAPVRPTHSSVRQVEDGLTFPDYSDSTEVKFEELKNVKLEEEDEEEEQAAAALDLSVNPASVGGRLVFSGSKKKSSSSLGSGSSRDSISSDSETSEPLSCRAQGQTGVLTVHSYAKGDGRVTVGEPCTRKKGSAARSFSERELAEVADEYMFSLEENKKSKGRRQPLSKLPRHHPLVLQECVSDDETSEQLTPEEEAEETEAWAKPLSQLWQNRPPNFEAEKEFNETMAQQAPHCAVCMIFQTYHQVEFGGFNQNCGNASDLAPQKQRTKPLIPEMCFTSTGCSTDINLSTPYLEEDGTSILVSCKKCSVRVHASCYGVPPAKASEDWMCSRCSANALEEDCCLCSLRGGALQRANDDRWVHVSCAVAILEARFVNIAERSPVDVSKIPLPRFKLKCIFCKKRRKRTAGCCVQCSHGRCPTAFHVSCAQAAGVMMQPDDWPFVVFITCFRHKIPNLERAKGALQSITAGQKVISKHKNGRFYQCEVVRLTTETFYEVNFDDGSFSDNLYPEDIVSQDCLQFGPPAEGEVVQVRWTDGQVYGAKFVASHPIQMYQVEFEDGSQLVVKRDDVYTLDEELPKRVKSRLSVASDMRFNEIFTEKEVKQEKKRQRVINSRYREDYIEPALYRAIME
Briefly: Inhibition of KDM4A (unknown origin) using H3K9me3 peptide and 2-oxoglutarate as substrate after 1 hr by FDH-coupled assay. The method, boiled down:
as §1

Experiment [4] has as its target Lysine-specific demethylase 7A/7B (Mus musculus) (UniProt Q3UWM4+Q80TJ7). Briefly: Inhibition of KDM7A/7B in mouse N2a cells assessed as H3K27me2 level after 24 hrs by Western blot analysis. In kind it is cell-based. The method, boiled down: (§2)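 Cells (5×10^5) were treated for 24 h in OPTI-MEM and lysed in SDS buffer. Equal protein amounts, set by Bradford assay, were resolved on 4–20% SDS-PAGE and blotted. Blots were probed with anti-H3K27me2 (1:1000) and anti-H3 (1:100000) as loading reference, detected with an HRP secondary antibody, and visualized by ECL.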
Background: In western blotting, separated proteins are transferred to a membrane and probed.

Experiment [5] is described as follows: Cell cycle arrest in human KYSE-150 cells assessed as increase in G0/G1 phase after 24 hrs by FACS analysis. In kind it is functional, cell-based. The method, boiled down:
(§3)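 HeLa or KYSE150 cells (5×10^5) were exposed for 24 h to 10 or 100 μM in RPMI 1640 with 10% FBS, then trypsinized. Cells were fixed in ice-cold 70% ethanol, PBS-washed and stained with propidium iodide (10 μg/mL) plus RNase A (0.2 mg/mL) for 30 min at 25 °C. Phase distribution was read by flow cytometry.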
(Flow cytometry measures light scatter and fluorescence of single cells or particles in a stream.)

The next experiment relates to HeLa. In words: Cell cycle arrest in human HeLa cells assessed as increase in G0/G1 phase after 24 hrs by FACS analysis. The class given is functional, cell-based. The procedure, abridged:
as §3

Experiment [6] has as its target Lysine-specific demethylase 7A/7B (Homo sapiens) (UniProt Q9UPP1+Q6ZMT4). Briefly: Inhibition of KDM7A/7B in human KYSE-150 cells assessed as H3K27me2 level at GI50 after 24 hrs by Western blot analysis. The class given is cell-based. The procedure, abridged:
as §2

Sequence of Lysine-specific demethylase 7A/7B (Homo sapiens) (Q6ZMT4 whole entry, looked up): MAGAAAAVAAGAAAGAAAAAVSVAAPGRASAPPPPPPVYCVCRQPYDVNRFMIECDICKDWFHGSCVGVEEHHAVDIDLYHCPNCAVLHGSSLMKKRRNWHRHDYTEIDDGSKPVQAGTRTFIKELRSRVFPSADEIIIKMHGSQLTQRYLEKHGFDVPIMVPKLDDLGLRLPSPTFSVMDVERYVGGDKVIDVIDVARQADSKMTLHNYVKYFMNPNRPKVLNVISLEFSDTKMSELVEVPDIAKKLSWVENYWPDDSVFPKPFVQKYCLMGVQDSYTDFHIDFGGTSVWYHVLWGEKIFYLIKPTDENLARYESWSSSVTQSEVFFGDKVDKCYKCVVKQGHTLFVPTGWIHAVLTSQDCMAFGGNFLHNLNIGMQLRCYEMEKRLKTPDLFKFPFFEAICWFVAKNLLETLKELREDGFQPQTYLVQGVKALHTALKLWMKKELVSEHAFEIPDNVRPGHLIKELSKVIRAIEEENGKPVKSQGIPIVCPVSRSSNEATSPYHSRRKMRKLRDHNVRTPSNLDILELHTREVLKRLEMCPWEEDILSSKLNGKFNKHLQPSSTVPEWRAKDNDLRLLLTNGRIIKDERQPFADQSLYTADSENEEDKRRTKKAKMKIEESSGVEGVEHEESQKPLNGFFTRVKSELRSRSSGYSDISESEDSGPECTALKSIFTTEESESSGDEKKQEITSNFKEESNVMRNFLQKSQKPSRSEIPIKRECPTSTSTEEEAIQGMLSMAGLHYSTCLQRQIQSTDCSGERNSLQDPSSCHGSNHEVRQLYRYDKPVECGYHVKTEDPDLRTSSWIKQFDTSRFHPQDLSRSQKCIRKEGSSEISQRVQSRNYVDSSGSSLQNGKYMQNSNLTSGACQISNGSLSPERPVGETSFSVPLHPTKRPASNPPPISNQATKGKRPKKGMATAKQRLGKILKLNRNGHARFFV
Sequence of Lysine-specific demethylase 7A/7B (Homo sapiens) (Q9UPP1 whole entry, looked up): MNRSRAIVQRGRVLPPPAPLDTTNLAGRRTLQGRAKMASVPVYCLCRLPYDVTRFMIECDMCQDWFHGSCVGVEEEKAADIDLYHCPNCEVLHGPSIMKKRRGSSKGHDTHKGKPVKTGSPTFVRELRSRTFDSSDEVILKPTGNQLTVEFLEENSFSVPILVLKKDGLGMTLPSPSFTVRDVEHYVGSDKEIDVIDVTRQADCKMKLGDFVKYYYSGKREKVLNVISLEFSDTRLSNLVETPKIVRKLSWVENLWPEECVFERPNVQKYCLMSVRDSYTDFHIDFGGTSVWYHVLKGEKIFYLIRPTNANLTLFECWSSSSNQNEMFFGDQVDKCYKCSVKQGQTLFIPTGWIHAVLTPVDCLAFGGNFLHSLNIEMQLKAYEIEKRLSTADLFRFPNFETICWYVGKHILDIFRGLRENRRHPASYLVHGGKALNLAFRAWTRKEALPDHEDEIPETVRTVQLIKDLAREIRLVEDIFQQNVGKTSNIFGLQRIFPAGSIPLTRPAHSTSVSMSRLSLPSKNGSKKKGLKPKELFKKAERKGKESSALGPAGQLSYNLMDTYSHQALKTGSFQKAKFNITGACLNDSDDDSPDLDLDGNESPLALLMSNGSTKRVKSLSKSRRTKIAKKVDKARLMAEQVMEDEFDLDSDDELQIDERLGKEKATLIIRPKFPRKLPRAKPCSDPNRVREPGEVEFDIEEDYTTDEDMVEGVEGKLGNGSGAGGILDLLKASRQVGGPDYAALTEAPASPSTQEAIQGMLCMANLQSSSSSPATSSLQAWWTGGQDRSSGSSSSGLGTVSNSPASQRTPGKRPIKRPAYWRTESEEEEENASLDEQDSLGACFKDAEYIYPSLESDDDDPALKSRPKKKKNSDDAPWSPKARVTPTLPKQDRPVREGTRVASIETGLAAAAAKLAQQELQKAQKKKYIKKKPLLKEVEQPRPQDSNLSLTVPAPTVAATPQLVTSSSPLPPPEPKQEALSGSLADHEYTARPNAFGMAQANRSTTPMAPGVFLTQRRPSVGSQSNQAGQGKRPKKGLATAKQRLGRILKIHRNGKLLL

As a reminder, the IC50 is the concentration that inhibits the measured activity by half. As to `CN(C)CCCCCCCCC(=O)N(O)CCC(=O)O`, the half-inhibitory concentration (IC50) in experiment [1] is 13 µM; in experiment [2], 0.2 µM; in experiment [3] it was 0.8 µM.

For `O=C(O)CCN(O)C(=O)CCCCCCCCC1CC1`, the inhibition result in experiment [4] is “Dose-dependent effect”. Besides, the figures for the IC50 in experiment [1], in experiment [2] and in experiment [3] were 55 µM, 6.8 µM and > 120 µM, respectively. In addition, the Activity entry (in experiment [5]; with HeLa) was “Dose-dependent effect” throughout. Also, the inhibition entry in experiment [6] was “Active”.

(Values after ChEMBL document CHEMBL2424657, “Identification of the KDM2/7 histone lysine demethylase subfamily inhibitor and its antiproliferative activity” (J Med Chem, 2013).)
